Laboratory results taken from publication PMC12541606 (Acta Pharmaceutica Sinica. B, 2025).
Numbered stars: 1 amine (or outer) side, 2 acyl side, 3 side chain; on linkers, the order of the positions; unused ones are H or OH. Bridge positions count the residues as written; N and C are the ends. Square brackets hold non-standard residues; d marks the D form. Peptide text beside a SMILES is read from it. I, II: the chains in the order shown. * marks the point of attachment. X1 = O=C([C@H](CCCCn1nnc2c1-c1ccccc1N([*:3])Cc1ccccc1-2)N[*:1])[*:2]; Dolaproine = CO[C@@H]([C@@H]1CCCN1)[C@@H](C)C(=O)O; Tyr(SO2F) = N[C@@H](Cc1ccc(OS(=O)(=O)F)cc1)C(=O)O; Dil = CC[C@H](C)[C@H](NC)[C@@H](CC(=O)O)OC; PABC = O=C(OCc1ccc(N[*:1])cc1)[*:2]; X2 = C[C@@H](N*)[C@@H](O)c1ccccc1; Cit = NC(=O)NCCC[C@H](N)C(=O)O; Suc = O=C(CCC(=O)[*:2])[*:1]; NMeV = CN[C@H](C(=O)O)C(C)C; AEEA = NCCOCCOCC(=O)O

Assays:
Assay type in all cases: cell-based
MDA-MB-468 cells = assay: Cell viability test; conditions: 72 h, CCK-8
caspase-3 = assay: Western blotting of cleaved caspase-3; conditions: MDA-MB-468 cells, 24 h, 37 °C
Method in brief: (§1)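 MDA-MB-468 cells were seeded and grown 24 h at 37 °C, 5% CO2. PDC test compound was diluted from a 20 mmol/L stock to final 0, 0.1, 0.5, 1, 5 and 10 μmol/L and applied for 24 h. Cells were lysed in RIPA buffer with protease inhibitors and run on SDS-PAGE. Blots were probed for caspase-3, cleaved caspase-3, PARP and β-actin, detected by ECL and quantified by densitometry.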

[1] = test system: poly ADP-ribose polymerase (PARP); assay: Western blotting of cleaved PARP; conditions: MDA-MB-468 cells, 24 h, 37 °C
Method in brief: as §1

tubulin = assay: Immunofluorescent imaging of tubulin organization; conditions: MDA-MB-468 cells, 0 to 10 μmol/L, 24 h

Row | SMILES | area under the dose-response curve (AUC) (MDA-MB-468 cells) | cleavage product of caspase-3, fold relative to untreated controls (caspase-3) | cleavage product of PARP, fold relative to untreated controls [1] | tubulin signal (in words) (tubulin)
1 | CC[C@H](C)[C@@H]([C@@H](CC(=O)N1CCC[C@H]1[C@H](OC)[C@@H](C)C(=O)N[C@H](C)[C@@H](O)c1ccccc1)OC)N(C)C(=O)[C@@H](NC(=O)[C@H](C(C)C)N(C)C(=O)OCc1ccc(NC(=O)[C@H](CCCNC(N)=O)NC(=O)[C@@H](NC(=O)CCC(=O)N2Cc3ccccc3-c3nnn(CCCC[C@H](NC(=O)COCCOCCNC(=O)COCCOCCNC(=O)[C@@H]4CSCC(=O)N[C@H](Cc5ccccc5)C(=O)N[C@@H](Cc5ccc(OS(=O)(=O)F)cc5)C(=O)N[C@@H](CC(N)=O)C(=O)N[C@@H](C)C(=O)N[C@@H](Cc5ccccc5)C(=O)N5CCC[C@H]5C(=O)N[C@@H](C(C)C)C(=O)N[C@@H](CCCNC(=N)N)C(=O)N[C@@H](Cc5ccc(O)cc5)C(=O)N[C@@H](CC(C)C)C(=O)N[C@@H](CCCCN)C(=O)N[C@@H](CCCCN)C(=O)N[C@@H](Cc5c[nH]c6ccccc56)C(=O)N4)C(N)=O)c3-c3ccccc32)C(C)C)cc1)C(C)C [CP-N1-MMAE] (I: {CH2CO}-[dF][Tyr(SO2F)]NAFPVRYLKKWC[AEEA][AEEA][X1]-NH2 / II: V[Cit][PABC][NMeV]V[Dil][Dolaproine]-X2; linker I:17-II:N via Suc; thioether I:N-I:14) | 173.3 | 5 fold | 1.5 fold | progressive, concentration-dependent reduction in tubulin signal
2 | CC[C@H](C)[C@@H]([C@@H](CC(=O)N1CCC[C@H]1[C@H](OC)[C@@H](C)C(=O)N[C@H](C)[C@@H](O)c1ccccc1)OC)N(C)C(=O)[C@@H](NC(=O)[C@H](C(C)C)N(C)C(=O)OCc1ccc(NC(=O)[C@H](CCCNC(N)=O)NC(=O)[C@@H](NC(=O)CCC(=O)N2Cc3ccccc3-c3nnn(CCCC[C@H](NC(=O)COCCOCCNC(=O)COCCOCCNC(=O)[C@@H]4CSCC(=O)N[C@H](Cc5ccccc5)C(=O)N[C@@H](Cc5ccc(OS(=O)(=O)F)cc5)C(=O)N[C@@H](CC(N)=O)C(=O)N[C@@H](C)C(=O)N[C@@H](Cc5ccccc5)C(=O)N5CCC[C@H]5C(=O)N[C@@H](C(C)C)C(=O)N[C@@H](CCCNC(=N)N)C(=O)N[C@@H](Cc5ccc(O)cc5)C(=O)N[C@@H](CC(C)C)C(=O)N[C@@H](CCCCN)C(=O)N[C@@H](CCCNC(=N)N)C(=O)N[C@@H](Cc5c[nH]c6ccccc56)C(=O)N4)C(N)=O)c3-c3ccccc32)C(C)C)cc1)C(C)C [CP-N9-MMAE] (I: {CH2CO}-[dF][Tyr(SO2F)]NAFPVRYLKRWC[AEEA][AEEA][X1]-NH2 / II: V[Cit][PABC][NMeV]V[Dil][Dolaproine]-X2; linker I:17-II:N via Suc; thioether I:N-I:14) | 215.2 |  |  | progressive, concentration-dependent reduction in tubulin signal
3 | CC[C@H](C)[C@@H]([C@@H](CC(=O)N1CCC[C@H]1[C@H](OC)[C@@H](C)C(=O)N[C@H](C)[C@@H](O)c1ccccc1)OC)N(C)C(=O)[C@@H](NC(=O)[C@H](C(C)C)N(C)C(=O)OCc1ccc(NC(=O)[C@H](CCCNC(N)=O)NC(=O)[C@@H](NC(=O)CCC(=O)N2Cc3ccccc3-c3nnn(CCCC[C@H](NC(=O)COCCOCCNC(=O)COCCOCCNC(=O)[C@@H]4CSCC(=O)N[C@H](Cc5ccccc5)C(=O)NCC(=O)N[C@@H](CC(=O)O)C(=O)N[C@@H](Cc5ccccc5)C(=O)N[C@@H]([C@@H](C)CC)C(=O)N[C@@H](CCCNC(=N)N)C(=O)N[C@@H](CCCNC(=N)N)C(=O)N[C@@H](CC(C)C)C(=O)N[C@@H](C(C)C)C(=O)N5CCC[C@H]5C(=O)N[C@@H](CCCNC(=N)N)C(=O)N[C@@H](CC(C)C)C(=O)N4)C(N)=O)c3-c3ccccc32)C(C)C)cc1)C(C)C [NP-N7-MMAE] (I: {CH2CO}-[dF]GDFIRRLVPRLC[AEEA][AEEA][X1]-NH2 / II: V[Cit][PABC][NMeV]V[Dil][Dolaproine]-X2; linker I:16-II:N via Suc; thioether I:N-I:13) | 433.7 |  |  | progressive, concentration-dependent reduction in tubulin signal
